Measured values published in ChEMBL document CHEMBL1165950, “Design and synthesis of new potent anticancer pyrazoles with high FLT3 kinase inhibitory selectivity” (Bioorg Med Chem, 2010).

What was measured:
Format in all cases: functional
NCI-H23 [1] = experiment: Cytotoxicity against human NCI-H23 cells assessed as cell growth at 100 nM after 48 hrs by sulforhodamine B assay; details: NCI-H23, 48 h, read-out: Activity
TK-10 [2] = experiment: Cytotoxicity against human TK10 cells assessed as cell growth at 100 nM after 48 hrs by sulforhodamine B assay; details: TK-10, 48 h, read-out: Activity
HCT-116 = experiment: Growth inhibition of human HCT116 cells after 48 hrs by sulforhodamine B assay; details: HCT-116, 48 h; for CC50: read-out: LC50 (the source's name)
Summary of the method: (§1)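 NCI 60-cell screen, five-dose mode. Cells grown in RPMI 1640 with 5% FBS and 2 mM L-glutamine and plated at 5000-40,000 cells/well according to doubling time. After 24 h preincubation, a Tz plate was TCA-fixed. Five concentrations (10-fold or 1/2 log dilutions) were applied for 48 h at 37 °C. SRB staining read at 515 nm. IC50 taken from [(Ti-Tz)/(C-Tz)]×100 = 50.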

U-251 = experiment: Cytotoxicity against human U251 cells assessed as cell growth at 10 uM after 48 hrs by sulforhodamine B assay; details: U-251, 48 h, read-out: Activity
A549 [3] = experiment: Cytotoxicity against human A549 cells assessed as cell growth at 1 uM after 48 hrs by sulforhodamine B assay; details: A549, 48 h, read-out: Activity
Summary of the method: (§2)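 NCI-60 five-dose screen. Cells were grown in RPMI 1640 with 5% FBS and 2 mM L-glutamine, plated at 5000–40,000 cells/well and preincubated for 24 h. Time-zero plates were TCA-fixed. DMSO-solubilized drug was added at five concentrations (10-fold or ½-log serial dilutions) for 48 h at 37 °C, 5% CO2. Cells were TCA-fixed, stained with 0.4% SRB and read at 515 nm. Percent growth used time-zero, control and test absorbances.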

PC-3 [4] = experiment: Cytotoxicity against human PC3 cells assessed as cell growth at 1 uM after 48 hrs by sulforhodamine B assay; details: PC-3, 48 h, read-out: Activity
MDA-MB-435 = experiment: Cytotoxicity against human MDA-MB-435 cells assessed as cell growth at 1 uM after 48 hrs by sulforhodamine B assay; details: MDA-MB-435, 48 h, read-out: Activity
Malme-3M = experiment: Cytotoxicity against human MALME-3M cells assessed as cell growth at 0.01 uM after 48 hrs by sulforhodamine B assay; details: read-out: Activity
SK-OV-3 [5] = experiment: Cytotoxicity against human SKOV3 cells assessed as cell growth at 0.001 uM after 48 hrs by sulforhodamine B assay; details: SK-OV-3, 48 h, read-out: Activity
OVCAR-5 = experiment: Cytotoxicity against human OVCAR5 cells assessed as cell growth at 10 uM; details: read-out: Activity
Summary of the method: (§3)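 NCI-60 screen: cells grown in RPMI 1640 with 5% FBS and 2 mM L-glutamine, plated at 5000–40,000 cells/well according to doubling time, and preincubated 24 h at 37 °C, 5% CO2. The single 10 µM dose (DMSO stock) was added, then incubated 48 h. Cells were TCA-fixed and stained with 0.4% SRB, read at 515 nm, and growth % calculated against time-zero and control plates.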

NCI-H322M = experiment: Cytotoxicity against human NCI-H322M cells assessed as cell growth at 100 nM after 48 hrs by sulforhodamine B assay; details: read-out: Activity
HCC 2998 = experiment: Cytotoxicity against human HCC2998 cells assessed as cell growth at 10 uM; details: read-out: Activity
Summary of the method: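 Single-dose NCI-60 screen at 10 µM. Cells were grown in RPMI 1640 with 5% FBS and 2 mM L-glutamine, then treated for 48 h at 37 °C. Protein was measured by SRB staining with absorbance at 515 nm. Percentage growth was recorded, and inhibition percentage was calculated as 100 minus growth percentage.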

NCI-H23 [6] = experiment: Cytotoxicity against human NCI-H23 cells assessed as cell growth at 10 uM after 48 hrs by sulforhodamine B assay; details: NCI-H23, 48 h, read-out: Activity
A549 [7] = experiment: Cytotoxicity against human A549 cells assessed as cell growth at 0.01 uM after 48 hrs by sulforhodamine B assay; details: A549, 48 h, read-out: Activity; summary of the method: as §2
HL-60(TB) = experiment: Cytotoxicity against human HL-60(TB) cells assessed as cell growth at 0.01 uM after 48 hrs by sulforhodamine B assay; details: HL-60, 48 h, read-out: Activity
Summary of the method: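 NCI 60-cell panel. Cells are grown in RPMI 1640 with 5% FBS and 2 mM L-glutamine, seeded at 5000–40,000 cells/well according to doubling time, and preincubated 24 h. Time-zero plates are TCA-fixed. Compound from DMSO stock is given at five 10-fold or 1/2-log concentrations for 48 h at 37 °C, 5% CO2. Suspension cells are fixed with 80% TCA (final 16%) and SRB-stained, with absorbance at 515 nm. Percent growth is derived from Tz, control and test readings.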

SNB-19 = experiment: Cytotoxicity against human SNB19 cells assessed as cell growth at 1 uM after 48 hrs by sulforhodamine B assay; details: SNB-19, 48 h, read-out: Activity
SF-268 = experiment: Cytotoxicity against human SF268 cells assessed as cell growth at 10 uM after 48 hrs by sulforhodamine B assay; details: SF-268, 48 h, read-out: Activity
OVCAR-3 = experiment: Cytotoxicity against human OVCAR-3 cells assessed as cell growth at 0.001 uM after 48 hrs by sulforhodamine B assay; details: OVCAR-3, 48 h, read-out: Activity
DU-145 = experiment: Cytotoxicity against human DU145 cells assessed as cell growth at 100 nM after 48 hrs by sulforhodamine B assay; details: DU-145, 48 h, read-out: Activity
UO-31 = experiment: Cytotoxicity against human UO31 cells assessed as cell growth at 0.01 uM after 48 hrs by sulforhodamine B assay; details: UO-31, 48 h, read-out: Activity
NCI-H23 [8] = experiment: Cytotoxicity against human NCI-H23 cells assessed as cell growth at 0.001 uM after 48 hrs by sulforhodamine B assay; details: NCI-H23, 48 h, read-out: Activity
SK-OV-3 [9] = experiment: Cytotoxicity against human SKOV3 cells assessed as cell growth at 10 uM; details: read-out: Activity; summary of the method: as §3
HT-29 = experiment: Growth inhibition of human HT-29 cells after 48 hrs by sulforhodamine B assay; details: HT-29, 48 h; for CC50: read-out: LC50 (the source's name); summary of the method: as §1
PC-3 [10] = experiment: Cytotoxicity against human PC3 cells assessed as cell growth at 10 uM; details: read-out: Activity; summary of the method: as §3
SF-539 = experiment: Cytotoxicity against human SF539 cells assessed as cell growth at 10 uM; details: read-out: Activity; summary of the method: as §3
UACC-257 = experiment: Cytotoxicity against human UACC257 cells assessed as cell growth at 0.01 uM after 48 hrs by sulforhodamine B assay; details: UACC-257, 48 h, read-out: Activity
UACC-62 = experiment: Cytotoxicity against human UACC62 cells assessed as cell growth at 0.001 uM after 48 hrs by sulforhodamine B assay; details: UACC-62, 48 h, read-out: Activity
TK-10 [11] = experiment: Cytotoxicity against human TK10 cells assessed as cell growth at 0.01 uM after 48 hrs by sulforhodamine B assay; details: TK-10, 48 h, read-out: Activity
OVCAR-4 = experiment: Cytotoxicity against human OVCAR4 cells assessed as cell growth at 10 uM after 48 hrs by sulforhodamine B assay; details: OVCAR-4, 48 h, read-out: Activity

Structure (SMILES)	growth at 0.1 µM (NCI-H23 [1]) [%]	growth at 0.1 µM (TK-10 [2]) [%]	GI50 (HCT-116) [µM]	TGI (HCT-116) [µM]	CC50 (HCT-116) [µM]	growth at 10 µM (U-251) [%]	growth at 1 µM (A549 [3]) [%]	growth at 1 µM (PC-3 [4]) [%]	growth at 1 µM (MDA-MB-435) [%]	growth at 0.01 µM (Malme-3M) [%]	growth at 0.001 µM (SK-OV-3 [5]) [%]	growth at 10 µM (OVCAR-5) [%]	growth at 0.1 µM (NCI-H322M) [%]	growth at 10 µM (HCC 2998) [%]	growth at 10 µM (NCI-H23 [6]) [%]	growth at 0.01 µM (A549 [7]) [%]	growth at 0.01 µM (HL-60(TB)) [%]	growth at 1 µM (SNB-19) [%]	growth at 10 µM (SF-268) [%]	growth at 0.001 µM (OVCAR-3) [%]	further results
COc1cc(C)cc(-c2c(-c3ccnc(-c4ccc(C(C)=O)cc4)c3)cnn2CC#N)c1	95	111	1.7	5.4	> 100	13	25	24	17	93	86	95	100	80.8	18	84	99	60	23	103	growth at 0.1 µM (DU-145): 89%; growth at 0.01 µM (UO-31): 87%; growth at 0.001 µM (NCI-H23 [8]): 94%; growth at 10 µM (SK-OV-3 [9]): 97.8%; GI50 (HT-29): 3.21 µM; TGI (HT-29): > 100 µM; CC50 (HT-29): > 100 µM; growth at 10 µM (PC-3 [10]): 77.3%; growth at 10 µM (SF-539): 59.9%; growth at 0.01 µM (UACC-257): 81%; growth at 0.001 µM (UACC-62): 93%; growth at 0.01 µM (TK-10 [11]): 100%; growth at 10 µM (OVCAR-4): 30%
Cc1cc(O)cc(-c2nn(CC#N)cc2-c2ccnc(-c3ccc(Oc4ccccc4)cc3)c2)c1	96	102	1.56	2.9	5.38	-98	-37	-12	-18	77	79	96.8	95	28.2	-75	88	95	55	-95	92	growth at 0.1 µM (DU-145): 86%; growth at 0.01 µM (UO-31): 85%; growth at 0.001 µM (NCI-H23 [8]): 91%; growth at 10 µM (SK-OV-3 [9]): 89.6%; GI50 (HT-29): 1.83 µM; TGI (HT-29): 3.84 µM; CC50 (HT-29): 8.06 µM; growth at 10 µM (PC-3 [10]): 66.4%; growth at 10 µM (SF-539): 75.5%; growth at 0.01 µM (UACC-257): 80%; growth at 0.001 µM (UACC-62): 92%; growth at 0.01 µM (TK-10 [11]): 99%; growth at 10 µM (OVCAR-4): -83%
COc1cc(C)cc(-c2nn(CC#N)cc2-c2ccnc(-c3ccc(N(C)C)cc3)c2)c1	31	50	0.353	1.64	> 100	-32	14	17	-7	91	105	55.9	49	-46.5	5	97	97	19	-32	106	growth at 0.1 µM (DU-145): 2%; growth at 0.01 µM (UO-31): 92%; growth at 0.001 µM (NCI-H23 [8]): 93%; growth at 10 µM (SK-OV-3 [9]): 2.56%; GI50 (HT-29): 0.481 µM; TGI (HT-29): 2.88 µM; CC50 (HT-29): 37.2 µM; growth at 10 µM (PC-3 [10]): 31.6%; growth at 10 µM (SF-539): -17.5%; growth at 0.01 µM (UACC-257): 91%; growth at 0.001 µM (UACC-62): 91%; growth at 0.01 µM (TK-10 [11]): 119%; growth at 10 µM (OVCAR-4): 15%
Cc1cc(O)cc(-c2nn(CC#N)cc2-c2ccnc(-c3ccc(N(C)C)cc3)c2)c1	98	125	2.71	10.4	41.9	-66	23	18	-49	92	92	111	93	53.5	-37	91	97	28	-58	105	growth at 0.1 µM (DU-145): 94%; growth at 0.01 µM (UO-31): 84%; growth at 0.001 µM (NCI-H23 [8]): 94%; growth at 10 µM (SK-OV-3 [9]): 18%; GI50 (HT-29): 4.65 µM; TGI (HT-29): 20.8 µM; CC50 (HT-29): 93.9 µM; growth at 10 µM (PC-3 [10]): 40.4%; growth at 10 µM (SF-539): 21.7%; growth at 0.01 µM (UACC-257): 81%; growth at 0.001 µM (UACC-62): 90%; growth at 0.01 µM (TK-10 [11]): 107%; growth at 10 µM (OVCAR-4): 9%
COc1cc(C)cc(-c2c(-c3ccnc(-c4ccc(N(C)C)cc4)c3)cnn2CC#N)c1	28	44	0.0501	1.03	> 100	6	5	13	-29	34	102	77.7	20	-57.5	17	59	52	36	20	98	growth at 0.1 µM (DU-145): -51%; growth at 0.01 µM (UO-31): 63%; growth at 0.001 µM (NCI-H23 [8]): 86%; growth at 10 µM (SK-OV-3 [9]): -3.63%; GI50 (HT-29): 0.0377 µM; TGI (HT-29): 0.211 µM; growth at 10 µM (PC-3 [10]): 27.6%; growth at 10 µM (SF-539): -7.06%; growth at 0.01 µM (UACC-257): 38%; growth at 0.001 µM (UACC-62): 96%; growth at 0.01 µM (TK-10 [11]): 75%; growth at 10 µM (OVCAR-4): 25%
